ChEMBL document CHEMBL1154778, “Synthesis and biological evaluation of C-5 methyl substituted 4-arylthio and 4-aryloxy-3-Iodopyridin-2(1H)-one type anti-HIV agents” (J Med Chem, 2009)

Legend:
[1] = test system: Human immunodeficiency virus 1; assay: Antiviral activity against HIV-1 LAI harboring wild type reverse transcriptase infected in human MT4 cells after 5 days by MTT assay; type: functional, organism-based; conditions: Human immunodeficiency virus 1, LAI, MT4, 120 h
Procedure, shortened: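 MT4 cells were kept in RPMI 1640 with 10% fetal calf serum and antibiotics at 37 °C, 5% CO2. A range of compound concentrations was incubated with HIV-1 LAI at 200 CCID50/well and 30000 MT4 cells/well for 5 days at 37 °C. Cell viability was read by MTT, and IC50 was the concentration giving 50% infection versus the drug-free control.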

[2] = Selectivity index, ratio of CC50 for human MT4 cells to IC50 for HIV-1 LAI harboring wild type reverse transcriptase infected in human MT4 cells; type: functional
Procedure, shortened: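 Cytotoxicity was measured in mock-infected MT4 cultures (30000 cells/well) given the same compound concentration range, run in parallel with the infected cultures for 5 days at 37 °C, 5% CO2, with MTT viability. CC50 was the concentration reducing viability by 50% versus the drug-free control. SI was CC50 divided by IC50 against HIV-1 LAI.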

[3] = test system: Human immunodeficiency virus 1; assay: Antiviral activity against HIV1 HXB2 harboring Y181C mutant reverse transcriptase infected in human MT4 cells after 5 days by MTT assay; type: functional, organism-based; conditions: Human immunodeficiency virus 1, HXB2, MT4, 120 h
Procedure, shortened: (§1)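 Mutant viruses were made by recombining the mutant PR-RT sequence into a PR-RT-deleted HIV-1 HXB2 proviral clone. MT4 cells were grown in RPMI 1640 with 10% FCS and antibiotics. Virus at 200 CCID50/well and 30000 cells/well were incubated with varied compound concentrations for 5 days at 37 °C, 5% CO2. MTT viability gave IC50, the concentration giving 50% infection versus the drug-free control.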

[4] = test system: Human immunodeficiency virus 1; assay: Antiviral activity against HIV1 HXB2 harboring Y188L mutant reverse transcriptase infected in human MT4 cells after 5 days by MTT assay; type: functional, organism-based; conditions: Human immunodeficiency virus 1, HXB2, MT4, 120 h; procedure, shortened: as §1
[5] = test system: Human immunodeficiency virus 1; assay: Antiviral activity against HIV1 HXB2 harboring K103N mutant reverse transcriptase infected in human MT4 cells after 5 days by MTT assay; type: functional, organism-based; conditions: Human immunodeficiency virus 1, HXB2, MT4, 120 h; procedure, shortened: as §1

Row | Compound | IC50 [1] [nM] | Ratio CC50/IC50 [2] | IC50 [3] [nM] | IC50 [4] [nM] | IC50 [5] [nM]
1 | Cc1cc(C)cc(Sc2c(CN3CCOC(CN(C)C)C3)c(C)[nH]c(=O)c2I)c1 (configuration not stated) | 5.01 | >5012 | 158 | 1000 | 
2 | Cc1cc(C)cc(Oc2c(CO)c(C)[nH]c(=O)c2I)c1 | 5 | >19953 | 158 | 3160 | 158
3 | Cc1cc(C)cc(Sc2c(CSCc3ccco3)c(C)[nH]c(=O)c2I)c1 | 6.3 | >12589 | 39.8 | 1000 | 5.01
4 | Cc1cc(C)cc(Oc2c(Cn3ccnn3)c(C)[nH]c(=O)c2I)c1 | 2.51 | >39810 | 31.6 | 79.4 | 7.94
5 | Cc1cc(C)cc(Sc2c(Cn3nc(-c4ccco4)nc3C)c(C)[nH]c(=O)c2I)c1 | 1.99 | >50119 | 31.6 | 31.6 | 12.5
6 | Cc1cc(C)cc(Oc2c(Cn3ncc4ccccc43)c(C)[nH]c(=O)c2I)c1 | 7.9 | >3981 |  |  | 
7 | Cc1cc(C)cc(Oc2c(CSCc3ccccc3)c(C)[nH]c(=O)c2I)c1 | 6.3 | >15849 | 15.8 | 31.6 | 7.94
8 | Cc1cc(C)cc(Sc2c(Cn3cnc(C)n3)c(C)[nH]c(=O)c2I)c1 | 0.79 | >125893 | 15.8 | 100 | 1.99
9 | Cc1cc(C)cc(Oc2c(Cn3cncn3)c(C)[nH]c(=O)c2I)c1 | 1.99 | >50118 | 10 | 100 | 3.98
10 | Cc1cc(C)cc(Sc2c(Cn3ccnc3C#N)c(C)[nH]c(=O)c2I)c1 | 1 | >31623 |  |  | 
11 | CNC(=O)CSCc1c(C)[nH]c(=O)c(I)c1Oc1cc(C)cc(C)c1 | 1.58 | >60096 | 19.9 | 158 | 3.98
12 | Cc1cc(C)cc(Oc2c(Cn3cncc3-c3ccccc3)c(C)[nH]c(=O)c2I)c1 | 6.3 | >15858 | 31.6 | 31.6 | 7.94
13 | Cc1cc(C)cc(Sc2c(CN3CCC(O)CC3)c(C)[nH]c(=O)c2I)c1 | 5.01 | >19953 | 316 | 3980 | 12.5
14 | Cc1cc(C)cc(Sc2c(Cn3ccnc3)c(C)[nH]c(=O)c2I)c1 | 1.25 | 15849 | 7.9 | 50.1 | 0.79
15 | Cc1cc(C)cc(Oc2c(CN3CC=CC3)c(C)[nH]c(=O)c2I)c1 | 3.98 | 15848 | 50.1 | 125 | 7.94
16 | Cc1cc(C)cc(Oc2c(CSCc3cccc(C#N)c3)c(C)[nH]c(=O)c2I)c1 | 3.16 | 19953 | 6.3 | 794 | 1.58
17 | Cc1cc(C)cc(Sc2c(Cn3cncn3)c(C)[nH]c(=O)c2I)c1 | 1 | >25119 | 7.94 | 125 | 1
18 | Cc1cc(C)cc(Oc2c(Cn3cnc(C)n3)c(C)[nH]c(=O)c2I)c1 | 3.98 | >25118 | 31.6 | 125 | 15.8
19 | CCOCc1c(C)[nH]c(=O)c(I)c1Oc1cc(C)cc(C)c1 | 0.63 | >158489 | 6.3 | 125 | 6.3
20 | Cc1cc(C)cc(Sc2c(Cn3cccc3)c(C)[nH]c(=O)c2I)c1 | 2.51 | 19953 | 31.6 | 158 | 1
21 | Cc1cc(C)cc(Sc2c(CN(C)CCC#N)c(C)[nH]c(=O)c2I)c1 | 2.51 | >31623 | 63 | 1000 | 6.3
22 | Cc1cc(C)cc(Oc2c(CSCc3nccs3)c(C)[nH]c(=O)c2I)c1 | 7.94 | >12589 | 39.8 | 2000 | 25.1
23 | Cc1cc(C)cc(Oc2c(CN(C)Cc3ccco3)c(C)[nH]c(=O)c2I)c1 | 5.01 | 12589 | 39.8 | 251 | 31.6
24 | COCCC1CN(Cc2c(C)[nH]c(=O)c(I)c2Sc2cc(C)cc(C)c2)CCO1 (configuration not stated) | 3.98 | 12589 | 63 | 398 | 5.01

Row | Compound | IC50 [1] [nM] | Ratio CC50/IC50 [2] | IC50 [3] [nM] | IC50 [4] [nM] | IC50 [5] [nM]
25 | CCOC(=O)CC1CN(Cc2c(C)[nH]c(=O)c(I)c2Oc2cc(C)cc(C)c2)CCO1 (configuration not stated) | 6.3 | >15849 | 25.1 | 50.1 | 1.99
26 | Cc1cc(C)cc(Oc2c(CN3CCN(C(=O)c4ccco4)CC3)c(C)[nH]c(=O)c2I)c1 | 10 | 1585 | 125 | 158 | 25.1
27 | Cc1cc(C)cc(Oc2c(Cn3ccc(N)n3)c(C)[nH]c(=O)c2I)c1 | 7.9 | >12589 | 39.8 | 125 | 39.8
28 | COC1CCN(Cc2c(C)[nH]c(=O)c(I)c2Sc2cc(C)cc(C)c2)CC1 | 3.98 | 10000 | 199 | 2000 | 12.5
29 | Cc1cc(C)cc(Oc2c(CSCC(C)C)c(C)[nH]c(=O)c2I)c1 | 7.94 | >12589 | 50.1 | 794 | 25.1
30 | Cc1cc(C)cc(Sc2c(Cn3cnc(C)c3C#N)c(C)[nH]c(=O)c2I)c1 | 1.25 | >79433 | 31.6 | 100 | 1.25
31 | COC1CCCN(Cc2c(C)[nH]c(=O)c(I)c2Oc2cc(C)cc(C)c2)C1 (configuration not stated) | 6.3 | >15849 | 15.8 | 39.8 | 6.3
32 | Cc1cc(C)cc(Sc2c(CSc3nccs3)c(C)[nH]c(=O)c2I)c1 | 5.01 | 15849 | 199 | 3160 | 7.94
33 | Cc1cc(C)cc(Oc2c(CSCC3CCCO3)c(C)[nH]c(=O)c2I)c1 (configuration not stated) | 7.94 | >12589 | 63 | 158 | 25.6
34 | Cc1cc(C)cc(Oc2c(CSCc3cccs3)c(C)[nH]c(=O)c2I)c1 | 2.51 | >39811 | 19.9 | 39.8 | 1
35 | COCCOCc1c(C)[nH]c(=O)c(I)c1Oc1cc(C)cc(C)c1 | 1.58 | >63096 | 10 | 158 | 50.1
36 | Cc1cc(C)cc(Sc2c(CN3CCOC(CC#N)C3)c(C)[nH]c(=O)c2I)c1 (configuration not stated) | 1.58 | 25119 | 25.1 | 100 | 1
37 | Cc1cc(C)cc(Sc2c(CN3CCOCC3)c(C)[nH]c(=O)c2I)c1 | 1.25 | 7943 | 31.6 | 158 | 1.25
38 | Cc1cc(C)cc(Sc2c(Cn3ccnn3)c(C)[nH]c(=O)c2I)c1 | 1.99 | >50119 | 10 | 50.1 | 1
39 | CC(=O)c1c(C)cn(Cc2c(C)[nH]c(=O)c(I)c2Sc2cc(C)cc(C)c2)c1C | 10 | 5012 | 63 | 199 | 50.1
40 | Cc1cc(C)cc(Oc2c(Cn3ccnc3Br)c(C)[nH]c(=O)c2I)c1 | 7.9 | >3981 |  |  | 
41 | Cc1cc(C)cc(Oc2c(CN3CCC(OC(N)=O)CC3)c(C)[nH]c(=O)c2I)c1 | 6.3 | 7943 | 25.1 | 50.1 | 1.99
42 | CCOC(=O)CC1CN(Cc2c(C)[nH]c(=O)c(I)c2Sc2cc(C)cc(C)c2)CCO1 (configuration not stated) | 2.51 | 25119 | 25.1 | 50 | 0.62
43 | Cc1cc(C)cc(Oc2c(CN3CCCC(C(N)=O)C3)c(C)[nH]c(=O)c2I)c1 (configuration not stated) | 10 | >10000 |  |  | 
44 | CCOC(=O)CSCc1c(C)[nH]c(=O)c(I)c1Oc1cc(C)cc(C)c1 | 10 | >10000 |  |  | 
45 | Cc1cc(C)cc(Sc2c(CN3CCN(C(=O)c4ccco4)CC3)c(C)[nH]c(=O)c2I)c1 | 10 | 398 |  |  | 
46 | Cc1cc(C)cc(Sc2c(CN)c(C)[nH]c(=O)c2I)c1 | 19.9 |  | 794 | > 10000 | 158
47 | Cc1cc(C)cc(Sc2c(Cn3cccc3C#N)c(C)[nH]c(=O)c2I)c1 | 1 | >31623 |  |  | 
